Screening results (PubChem BioAssay)
mIAP act: activators of mouse IAP, primary screen, biochemical, luminescence, uHTS; AID 2805, 2010; activation factor at 10 µM; intestinal alkaline phosphatase [Mus musculus]; 330,000 tested, 0.24% active; muIAP, CDP-Star luminescence, 30 min; stronger effect = higher value; 1 = vehicle-only enzyme signal, 0 = enzyme-free wells;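 active = activation factor of at least 2 at 20 µM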
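also added = chemiluminescent substrate CDP-Star | test system = mouse IAP enzyme | signal = chemiluminescence readout | compound = DMSO-dissolved test compounds | incubation = 30 min at room temperature | benchmarks = DMSO wells, no-enzyme wells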
hIAP act: human IAP activators, primary screen, biochemical, luminescence, uHTS. 330,000 tested, 0.16% active. activation factor at 10 µM. Intestinal-type alkaline phosphatase (Homo sapiens), P09923. purified human IAP, CDP-Star luminescence, 30 min; stronger effect = higher value; 1 = vehicle-only enzyme, 0 = enzyme-free background;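 active = activation factor of the enzyme at least 2-fold when tested at 20 µM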
Target sequence (P09923 whole entry, looked up): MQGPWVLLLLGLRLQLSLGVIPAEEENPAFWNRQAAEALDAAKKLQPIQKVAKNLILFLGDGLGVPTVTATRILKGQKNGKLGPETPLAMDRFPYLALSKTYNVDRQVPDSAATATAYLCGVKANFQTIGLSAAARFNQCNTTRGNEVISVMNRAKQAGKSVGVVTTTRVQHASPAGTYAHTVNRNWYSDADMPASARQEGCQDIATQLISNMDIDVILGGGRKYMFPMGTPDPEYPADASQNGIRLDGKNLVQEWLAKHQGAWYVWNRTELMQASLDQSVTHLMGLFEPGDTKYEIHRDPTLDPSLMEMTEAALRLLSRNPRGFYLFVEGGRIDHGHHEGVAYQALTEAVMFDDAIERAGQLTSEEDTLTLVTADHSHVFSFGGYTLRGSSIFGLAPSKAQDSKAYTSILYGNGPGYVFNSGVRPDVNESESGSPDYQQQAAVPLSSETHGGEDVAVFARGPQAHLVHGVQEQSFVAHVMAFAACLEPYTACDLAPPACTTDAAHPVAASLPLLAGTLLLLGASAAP
bIAP inh: bovine intestinal alkaline phosphatase inhibitors, primary screen, selectivity assay for TNAP inhibitor project, biochemical, bovine IAP, CDP-star luminescence; purified bovine IAP, 30 min; inhibition, % at 20 µM; 190,000 tested, under 10 active; AID 1019, 2008;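 active = over 50% inhibition of intestinal alkaline phosphatase at 20 µM in the single-dose screen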
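test system = bovine IAP enzyme | medium = DEA buffer 100 mM, pH 9.8, with MgCl2 1.0 mM, ZnCl2 0.02 mM | detection = luminescence | dosing = single compound dose of 20 µM, 2% DMSO final | incubation = 30 min reaction at room temperature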
mIAP block: inhibitors of mouse IAP, primary screen, biochemical, luminescence, uHTS | purified mouse IAP, CDP-Star luminescence, 30 min | inhibition, % at 10 µM | 330,000 tested, 0.2% active;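 active = inhibition of at least 40% at 10 µM in the primary screen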
hIAP inh: human IAP inhibitors, primary screen, biochemical, luminescence, uHTS; Intestinal-type alkaline phosphatase (Homo sapiens), P09923; purified IAP, CDP-Star luminescence, 30 min; inhibition, % at 10 µM; 330,000 tested, 0.12% active; AID 2544, 2010;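 active = inhibition reaching a set limit with compound at 10 µM in the primary screen, cut at about 35% in these data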
bIAP act: bovine intestinal alkaline phosphatase activators, primary screen, biochemical, bovine IAP, CDP-star luminescence. alkaline phosphatase, intestinal [Bos taurus]. purified bovine IAP, 30 min; stronger effect = higher value; fold of DMSO-control signal, blank-subtracted. activation factor at 20 µM. 200,000 tested, 0.17% active. AID 1016, 2008;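 active = activation factor of 2 or more at 20 µM, a signal rise over negative controls twice the positive control's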
mIAP inh confirm: inhibitors of mouse IAP, confirmation, biochemical, luminescence, single concentration; shares compounds with mIAP block; purified mouse IAP, CDP-Star luminescence, 30 min; inhibition, % at 10 µM; 11,000 tested, 4.7% active; AID 434971, 2010;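 active = inhibition of at least 40% at 10 µM in either of the two replicates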
Of the large screens only hits and unclear results are named; the others gave an inactive call (follow-up assays come after a bar, where shown). This is a sample that favours compounds with a hit; in the whole collection about 0.77% have one here.

S=c1[nH]nc(-c2ccc(Cl)cc2)n1/N=C/C=C/c1ccco1	mIAP block 56 (no result: bIAP inh, bIAP act) | mIAP inh confirm 58
O=C(NN1C(=O)/C(=C/C=C/c2ccco2)SC1=S)c1ccncc1	mIAP block 77 (no result: bIAP inh, bIAP act) | mIAP inh confirm 77
Cc1cc([N+](=O)[O-])nn1CC(=O)Nc1ccc(F)cc1	none
C=CCNc1nc2ccccc2nc1NS(=O)(=O)c1ccc(Br)cc1	none (no result: bIAP inh, bIAP act)
CC(=O)Oc1cc(C(=O)OCC(=O)N2CCc3ccccc3C2)cc(OC(C)=O)c1OC(C)=O	mIAP block 46 (no result: bIAP inh, bIAP act) | mIAP inh confirm 51
N#CC1=C(N)C2=C(N3CCCCC3)CCCC2C1(C#N)C#N (stereo unspecified)	none (no result: bIAP inh) | mIAP inh confirm 40
CC(C)Oc1ccc(C(=O)Nc2cccc(S(=O)(=O)N3CCCC3)c2)cc1	none (no result: bIAP inh, bIAP act)
CC(C)Cc1nc2ccccc2[nH]1	none (no result: bIAP inh, bIAP act)
COc1ncc(C2=CC(=O)CC(C)(C)C2)cn1	none (no result: bIAP inh, bIAP act)
C[C@H](CO)N1C[C@H](C)[C@@H](CN(C)S(=O)(=O)c2cccs2)Oc2ccc(NC(=O)NC3CCCCC3)cc2C1=O	mIAP act 3.6 (no result: bIAP inh, bIAP act) | mIAP inh confirm inactive
CCCCNC(=S)Nc1ccc(Cl)cc1	none
Cc1ccc(C)c(CN2CCC(CNC(=O)Nc3cccc(Cl)c3C)CC2)c1	mIAP act 5.4 (no result: bIAP inh, bIAP act) | mIAP inh confirm inactive
O=C1CC(=O)Nc2cc(S(=O)(=O)N3CCN(c4ccc([N+](=O)[O-])cc4)CC3)ccc2N1	none (no result: bIAP inh, bIAP act)
COc1cc(OC)c2c(c1O)OC(c1ccccc1)CC2=O (stereo unspecified)	mIAP block 54 | mIAP inh confirm 62
Cc1cc(NC(=O)CSc2ncc(C(=O)O)n2-c2ccc(F)cc2)no1	none (no result: bIAP inh, bIAP act)
O=C(NCCCc1ccccc1)C1CC1	none (no result: bIAP inh, bIAP act)
Cc1ccc2[nH]c(=O)c(C(c3nnnn3CC3CCCO3)N3CCCc4ccccc43)cc2c1 (stereo unspecified)	mIAP block 49.7 | mIAP inh confirm 60.2
COc1cccc(-c2csc(NC(=O)Nc3ccccc3)n2)c1	mIAP act 3.2 (no result: bIAP inh, bIAP act) | mIAP inh confirm inactive
Cc1ccc(C)c(NC(=O)CCC(=O)N/N=C/c2ccc[nH]2)c1	none
Fc1ccc2[nH]c3c(NCc4ccccc4)ncnc3c2c1	mIAP act 2.73 (no result: bIAP inh, bIAP act) | mIAP inh confirm inactive
Cc1ccc(S(=O)(=O)N(C)C[C@H]2Oc3c(NC(=O)Nc4cccc5ccccc45)cccc3C(=O)N([C@@H](C)CO)C[C@@H]2C)cc1	mIAP act 4.4 (no result: bIAP inh, bIAP act) | mIAP inh confirm inactive
NC(=O)CC[C@H](NC(=O)c1ccc(F)cc1)C(=O)OCC(=O)NCc1ccc2c(c1)OCO2	none (no result: bIAP inh, bIAP act)
Cc1ncc(C[n+]2ccc(C)c(C)c2)c(N)n1	none (no result: bIAP inh, bIAP act)
CC(NC(=S)NCc1ccc(F)cc1)C12CC3CC(CC(C3)C1)C2 (stereo unspecified)	mIAP act 4.1 | mIAP inh confirm inactive
CCCCNS(=O)(=O)NC(=O)C1=C(N2CCCC2)COC1=O	none (no result: bIAP inh, bIAP act)
COc1ccc(C(=O)N/C(=C\c2cn(C)c3ccccc23)C(=O)N2CCN(C)CC2)cc1OC	none (no result: bIAP inh, bIAP act)
O=C(Nc1ccc(S(=O)(=O)Nc2ccccc2F)cc1)N1CCCCC1	none (no result: bIAP inh, bIAP act)
Cc1cc(/C=C2\SC(=S)NC2=O)c(C)n1-c1cccc(O)c1	mIAP block 76.4 (no result: bIAP inh, bIAP act) | mIAP inh confirm 74.7
O=C(Nc1cccc(Cl)c1)Nc1ccc2c(c1)OCO2	mIAP act 2.6 | mIAP inh confirm inactive
CCCC1=NN2C(=N)/C(=C\c3ccc(SCc4ccco4)o3)C(=O)N=C2S1	mIAP block 57 | mIAP inh confirm 70
N#C/C(=C\c1ccc(O)c(O)c1)C(=O)Nc1cccc2ncccc12	mIAP block 66.3 (no result: bIAP inh, bIAP act) | mIAP inh confirm 76.0
COc1ccccc1-c1nnc(NC(=O)CSc2nncn2C)s1	none
CC1Cc2ccccc2N1S(=O)(=O)c1cccc(C(=O)N2Cc3ccccc3CC2C(N)=O)c1 (stereo unspecified)	none (no result: bIAP inh, bIAP act)
CCN(C(=O)COC(=O)c1ccc([N+](=O)[O-])o1)c1cccc2ccccc12	none (no result: bIAP inh, bIAP act)
Cc1ccc(NC(=O)NCC2CCN(Cc3cccc(Cl)c3)CC2)cc1Cl	mIAP act 4.2 | mIAP inh confirm inactive
Cc1cccc(N=Cc2cc3c(cc2[N+](=O)[O-])OCO3)c1	none
CC(O)c1nc2ccccc2n1C/C=C/c1ccccc1 (stereo unspecified)	none
NN1C(=O)/C(=C\c2ccco2)SC1=S	mIAP block 78 (no result: bIAP inh, bIAP act) | mIAP inh confirm 86
Cc1ccc2[nH]c(=O)c(C(c3nnnn3Cc3ccccc3)N3CCc4ccccc43)cc2c1 (stereo unspecified)	mIAP block 55.2 | mIAP inh confirm 64.3
Cc1sc(-n2c(C)cc(/C=C3\SC(=S)NC3=O)c2C)c(C#N)c1C	mIAP block 49.8 | mIAP inh confirm 63.9
CCOC(=O)[C@H]1[C@H]2COc3ccc(Br)cc3[C@H]2N2C(=O)CNC(=O)[C@@]12C	none (no result: bIAP inh, bIAP act)
COc1ccc(NC(=O)NC[C@@H]2CC[C@@H](Cc3ccc(-c4ccccc4)cc3)O2)cc1	mIAP act 2.7 (no result: hIAP act, bIAP inh, hIAP inh, bIAP act) | mIAP inh confirm inactive
Cc1ccc2[nH]c(=O)c(C(c3nnnn3C3CCCC3)N3CCCc4ccccc43)cc2c1 (stereo unspecified)	mIAP block 56.7 | mIAP inh confirm 59.9
O=C(NCCCCc1ccccc1)NC[C@@H]1CC[C@@H](Cc2ccc(-c3ccccc3)cc2)O1	mIAP act 4.84 (no result: hIAP act, bIAP inh, hIAP inh, bIAP act) | mIAP inh confirm inactive
N#Cc1c(SCC(=O)Nc2nc3ccccc3s2)sc2c(O)cc(=O)[nH]c12	mIAP block 61 (no result: bIAP inh, bIAP act) | mIAP inh confirm 73
Cc1cc(C)n2nc(CC(=O)NNC(=O)COc3ccccc3)nc2n1	none (no result: bIAP inh, bIAP act)
CSc1cccc(NC(=O)Nc2ccc(Cl)cc2)c1	mIAP act 2.5 | mIAP inh confirm inactive
CCOc1ccc(S(=O)(=O)NCc2ccc3c(c2)OCO3)cc1C(=O)O	none (no result: bIAP inh, bIAP act)
CC(=O)Oc1cc2cccc(OC(C)=O)c(=O)c2c(OC(C)=O)c1OC(C)=O	mIAP block 45 | mIAP inh confirm 49
C#CCOCCOCCOCCNc1nc(N2CCN(C(=O)CCCCCCCCCCNC(=O)Cn3cc(C[C@@H](C)O)nn3)CC2)nc(N2CCN(C(=O)CCCCCCCCCCNC(=O)[C@@H](CCSC)n3cc(CCO)nn3)CC2)n1	mIAP act 2.8 (no result: bIAP inh, bIAP act) | mIAP inh confirm inactive
Cc1nc(C)c(C(=O)OCC(=O)N(C)c2ccccc2)s1	none (no result: bIAP inh, bIAP act)
C#CCOCCOCCOCCNc1nc(N2CCOCC2)nc(N2CCN(C(=O)[C@H]([C@@H](C)CC)n3cc(CCCN=C(N)N)nn3)CC2)n1	none
Nc1ncc2c(n1)-c1ccccc1CC2	none
COc1ccc2[nH]c3c(NCc4ccco4)ncnc3c2c1	none
CN(Cc1ccccc1)C(=O)c1[nH]cnc1C(=O)NCc1ccccc1	none (no result: bIAP inh, bIAP act)
COc1ccc(CNC(=O)Nc2cccc(C(F)(F)F)c2)cc1OC	mIAP act 2.2 | mIAP inh confirm inactive
